Assay results published in ChEMBL document CHEMBL1806486, “Discovery and evaluation of 3-phenyl-1H-5-pyrazolylamine-based derivatives as potent, selective and efficacious inhibitors of FMS-like tyrosine kinase-3 (FLT3)” (Bioorg Med Chem, 2011).

How the values were obtained:
[1] = biological target: Platelet-derived growth factor receptor beta (Homo sapiens) (UniProt P09619); test: Inhibition of PDGFR beta at 0.1 uM
[2] = AUC (0 to infinity) in Sprague-Dawley rat at 5 mg/kg, iv and 20 mg/kg, po; format: ADME, organism-based; details: plasma
[3] = biological target: Vascular endothelial growth factor receptor 1 (Homo sapiens, UniProt P17948); test: Inhibition of recombinant GST-tagged VEGFR1 expressed in Sf9 insect cells after 120 mins by Kinase-Glo assay
Outline: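 GST-VEGFR1 (R781–I1338) or GST-VEGFR2 (V789–V1356) kinase domain, 50–100 ng, from Sf9 cells. Read-out was Kinase-Glo Plus luminescence.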

[4] = biological target: High affinity nerve growth factor receptor (Homo sapiens) (UniProt P04629); test: Inhibition of TRKA at 0.1 uM
[5] = Volume of distribution at steady state in Sprague-Dawley rat at 5 mg/kg, iv and 20 mg/kg, po; format: ADME, organism-based; details: in vivo, read-out: Vdss
[6] = test system: MV4-11; test: Antiproliferation activity against FLT3/ITD harboring human MV4-11 cells after 72 hrs by MTS method; format: functional; details: MV4-11, 72 h
[7] = biological target: T1, Aurora kinase A (Homo sapiens, UniProt O14965); test: Inhibition of recombinant GST-tagged Aurora A expressed in Sf9 insect cells after 90 mins by Kinase-Glo assay
T1 sequence (O14965 whole entry): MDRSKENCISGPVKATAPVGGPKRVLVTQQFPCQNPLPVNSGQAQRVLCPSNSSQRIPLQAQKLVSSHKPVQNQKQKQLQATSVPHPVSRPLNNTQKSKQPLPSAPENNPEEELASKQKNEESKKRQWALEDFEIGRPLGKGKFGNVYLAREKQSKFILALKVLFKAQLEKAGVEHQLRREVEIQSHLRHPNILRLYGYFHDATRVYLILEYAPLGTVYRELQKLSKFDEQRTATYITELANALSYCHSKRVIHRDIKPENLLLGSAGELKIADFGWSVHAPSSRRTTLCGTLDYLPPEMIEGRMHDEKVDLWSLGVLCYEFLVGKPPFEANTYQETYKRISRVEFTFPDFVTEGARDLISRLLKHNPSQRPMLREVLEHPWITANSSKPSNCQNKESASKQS
Outline: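 GST-Aurora A kinase domain (S123–S401, 150 ng) from Sf9 cells. Buffer was 50 mM Tris-HCl pH 7.4 with 10 mM NaCl, 10 mM MgCl2, 0.01% BSA and 1 mM DTT. Kinase-Glo Plus was added for 20 min at 25 °C before the luminescence read.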

[8] = test system: Mus musculus; test: Toxicity in normal mouse assessed as reduction of body weight at 50 mg/kg, iv for continuous 5 days; details: in vivo, 120 h

Chain of Vascular endothelial growth factor receptor 1 (P17948 whole entry, the tested form may be a part): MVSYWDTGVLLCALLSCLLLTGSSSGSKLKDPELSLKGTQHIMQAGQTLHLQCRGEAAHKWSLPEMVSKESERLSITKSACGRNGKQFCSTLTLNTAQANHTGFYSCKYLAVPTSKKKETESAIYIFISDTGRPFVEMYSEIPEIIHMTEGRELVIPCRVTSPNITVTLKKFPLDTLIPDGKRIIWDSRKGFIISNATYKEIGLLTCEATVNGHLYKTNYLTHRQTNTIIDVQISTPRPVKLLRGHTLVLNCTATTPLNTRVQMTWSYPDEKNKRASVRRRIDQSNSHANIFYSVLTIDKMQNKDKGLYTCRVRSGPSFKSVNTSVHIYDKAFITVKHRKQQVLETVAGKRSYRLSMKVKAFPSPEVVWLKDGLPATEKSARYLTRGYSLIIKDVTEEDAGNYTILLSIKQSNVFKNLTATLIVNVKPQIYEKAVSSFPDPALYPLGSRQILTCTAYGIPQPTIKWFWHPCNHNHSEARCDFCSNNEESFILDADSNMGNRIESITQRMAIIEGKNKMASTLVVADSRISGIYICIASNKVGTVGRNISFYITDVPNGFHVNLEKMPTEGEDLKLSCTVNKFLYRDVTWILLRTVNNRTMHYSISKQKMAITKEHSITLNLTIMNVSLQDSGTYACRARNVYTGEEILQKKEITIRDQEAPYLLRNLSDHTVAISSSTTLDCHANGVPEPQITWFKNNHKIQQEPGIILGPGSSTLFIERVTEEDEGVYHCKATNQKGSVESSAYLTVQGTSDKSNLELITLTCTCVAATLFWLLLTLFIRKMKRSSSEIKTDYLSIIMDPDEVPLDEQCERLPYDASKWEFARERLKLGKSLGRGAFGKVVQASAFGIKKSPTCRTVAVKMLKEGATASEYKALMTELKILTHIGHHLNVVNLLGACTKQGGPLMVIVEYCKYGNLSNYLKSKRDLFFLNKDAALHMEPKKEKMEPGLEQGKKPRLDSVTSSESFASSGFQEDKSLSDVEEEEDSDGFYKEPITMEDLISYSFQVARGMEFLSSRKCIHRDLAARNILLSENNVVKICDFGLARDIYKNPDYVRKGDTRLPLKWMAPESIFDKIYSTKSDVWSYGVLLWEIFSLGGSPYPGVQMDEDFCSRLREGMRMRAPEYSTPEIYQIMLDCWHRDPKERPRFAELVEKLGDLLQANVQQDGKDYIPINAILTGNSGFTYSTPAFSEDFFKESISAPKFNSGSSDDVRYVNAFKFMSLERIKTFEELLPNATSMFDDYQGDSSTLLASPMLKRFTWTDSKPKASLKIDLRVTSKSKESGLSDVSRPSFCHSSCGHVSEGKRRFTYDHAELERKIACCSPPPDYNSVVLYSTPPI
Chain of High affinity nerve growth factor receptor (Homo sapiens) (P04629 33-796 limits assumed): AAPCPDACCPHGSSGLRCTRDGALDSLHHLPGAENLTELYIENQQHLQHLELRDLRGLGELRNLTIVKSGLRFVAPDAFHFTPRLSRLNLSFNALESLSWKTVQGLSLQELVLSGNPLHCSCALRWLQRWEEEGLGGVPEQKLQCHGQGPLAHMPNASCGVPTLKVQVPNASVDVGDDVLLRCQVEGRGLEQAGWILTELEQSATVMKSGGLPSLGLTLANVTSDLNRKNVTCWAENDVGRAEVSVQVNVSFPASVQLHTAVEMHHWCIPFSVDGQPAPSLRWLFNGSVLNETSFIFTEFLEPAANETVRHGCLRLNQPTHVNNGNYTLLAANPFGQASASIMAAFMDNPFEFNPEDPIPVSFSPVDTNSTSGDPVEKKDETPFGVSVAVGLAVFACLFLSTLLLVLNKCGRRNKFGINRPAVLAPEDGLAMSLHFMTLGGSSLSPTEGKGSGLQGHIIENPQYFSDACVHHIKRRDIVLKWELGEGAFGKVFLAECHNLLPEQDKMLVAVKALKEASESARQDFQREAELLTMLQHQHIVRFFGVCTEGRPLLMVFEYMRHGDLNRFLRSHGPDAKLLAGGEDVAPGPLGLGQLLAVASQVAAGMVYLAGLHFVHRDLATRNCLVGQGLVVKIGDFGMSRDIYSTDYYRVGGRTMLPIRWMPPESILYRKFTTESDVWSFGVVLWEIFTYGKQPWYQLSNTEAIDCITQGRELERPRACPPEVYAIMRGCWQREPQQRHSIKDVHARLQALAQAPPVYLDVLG
Chain of Platelet-derived growth factor receptor beta (Homo sapiens) (P09619 whole entry): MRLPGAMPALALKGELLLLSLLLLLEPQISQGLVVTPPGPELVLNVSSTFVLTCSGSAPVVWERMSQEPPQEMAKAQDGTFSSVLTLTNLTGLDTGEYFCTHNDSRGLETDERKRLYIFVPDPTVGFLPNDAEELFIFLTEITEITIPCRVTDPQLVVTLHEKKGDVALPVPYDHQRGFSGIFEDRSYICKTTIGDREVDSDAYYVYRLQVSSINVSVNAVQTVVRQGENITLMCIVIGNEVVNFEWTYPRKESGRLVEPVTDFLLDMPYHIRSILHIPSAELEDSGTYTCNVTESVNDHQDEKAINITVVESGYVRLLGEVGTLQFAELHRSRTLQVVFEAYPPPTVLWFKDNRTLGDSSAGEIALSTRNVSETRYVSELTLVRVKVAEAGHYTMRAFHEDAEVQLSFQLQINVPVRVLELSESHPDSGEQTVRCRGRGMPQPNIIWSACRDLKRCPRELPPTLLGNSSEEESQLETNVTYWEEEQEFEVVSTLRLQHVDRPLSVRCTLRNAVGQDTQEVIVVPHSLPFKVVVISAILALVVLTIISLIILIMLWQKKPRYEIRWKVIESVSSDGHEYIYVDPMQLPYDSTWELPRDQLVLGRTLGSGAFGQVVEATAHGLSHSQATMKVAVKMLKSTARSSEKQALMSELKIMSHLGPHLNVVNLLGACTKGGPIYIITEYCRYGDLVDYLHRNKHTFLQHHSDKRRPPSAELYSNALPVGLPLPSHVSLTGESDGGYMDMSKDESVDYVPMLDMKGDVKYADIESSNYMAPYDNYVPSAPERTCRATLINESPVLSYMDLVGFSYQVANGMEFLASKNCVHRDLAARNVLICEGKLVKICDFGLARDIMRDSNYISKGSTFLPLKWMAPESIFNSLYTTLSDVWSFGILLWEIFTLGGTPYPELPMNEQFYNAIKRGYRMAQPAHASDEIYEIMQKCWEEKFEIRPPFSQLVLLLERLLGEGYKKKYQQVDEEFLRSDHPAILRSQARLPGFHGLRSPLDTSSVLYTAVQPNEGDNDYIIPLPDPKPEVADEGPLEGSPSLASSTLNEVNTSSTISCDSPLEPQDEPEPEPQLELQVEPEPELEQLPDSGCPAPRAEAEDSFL

inhibition [1]: 18%
AUC(0-inf) [2]: 1400 ng·h/mL
IC50 [3]: 310 nM
inhibition [4]: 96%
Vd [5]: 6.6 L/kg
GI50 [6]: 27 nM
IC50 [7]: 290 nM
Compound: Cc1nc(Nc2cc(-c3cccc(NS(=O)(=O)c4ccccc4)c3)n[nH]2)cc(N2CCN(C)CC2)n1
Activity [8]: Non-toxic
